Assay results as given in ChEMBL document CHEMBL2021903, “3-Deoxy-3,4-dehydro analogs of XM462. Preparation and activity on sphingolipid metabolism and cell fate” (Bioorg Med Chem, 2012).
The source made the active and inactive calls. No cut-off for these calls is given here.

Legend:
[1] = molecular target: T1, Lysosomal acid glucosylceramidase (Homo sapiens) (UniProt P04062); assay: Inhibition of human glucocerebrosidase using 4-methylumbelliferyl beta-D-glucoside as substrate at 100 uM preincubated prior substrate addition measured after 45 mins by spectrophotometry
T1 sequence (whole entry): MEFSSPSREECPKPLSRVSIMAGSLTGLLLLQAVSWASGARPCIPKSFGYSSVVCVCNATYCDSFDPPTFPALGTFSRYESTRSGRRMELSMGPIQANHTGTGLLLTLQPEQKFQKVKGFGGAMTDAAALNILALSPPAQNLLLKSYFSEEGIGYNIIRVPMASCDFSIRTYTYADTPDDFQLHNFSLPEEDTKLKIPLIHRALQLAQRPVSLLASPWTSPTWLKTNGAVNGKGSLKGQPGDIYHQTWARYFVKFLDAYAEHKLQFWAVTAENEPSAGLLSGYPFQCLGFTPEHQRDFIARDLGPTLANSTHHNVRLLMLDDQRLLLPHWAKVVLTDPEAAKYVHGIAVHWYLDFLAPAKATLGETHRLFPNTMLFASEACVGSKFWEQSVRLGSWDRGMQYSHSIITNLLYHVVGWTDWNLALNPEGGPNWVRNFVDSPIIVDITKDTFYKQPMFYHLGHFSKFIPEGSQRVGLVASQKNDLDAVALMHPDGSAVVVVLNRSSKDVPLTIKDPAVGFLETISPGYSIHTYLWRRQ

HCT-116 = assay: Cytotoxicity against human HCT116 cells after 24 hrs by MTT assay; assay type: functional; details: HCT-116, 24 h, read-out: LD50 (the source's name)
In short: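 Cells seeded at 10⁵ cells/mL; after 24 h medium replaced with fresh medium with or without test compounds across a concentration range. Viable cells counted by MTT after 24 h of treatment. LD₅₀ (µM) obtained by regression analysis of dose–response curves from two experiments with triplicates. HCT116 kept in low-glucose DMEM with 10% FBS at 37 °C, 5% CO2; cells used at about 80% confluence.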

A549 [2] = assay: Cytotoxicity against human A549 cells after 24 hrs by MTT assay; assay type: functional; details: A549, 24 h, read-out: LD50 (the source's name)
[3] = molecular target: T2, Sphingomyelin phosphodiesterase (Homo sapiens) (UniProt P17405); assay: Inhibition of human aSMase using 6-hexadecanoylamino-4-methylumbelliferylphosphorylcholine as substrate at 100 uM preincubated for 30 mins prior substrate addition measured after 2 hrs by spectrophotometry
T2 sequence (whole entry): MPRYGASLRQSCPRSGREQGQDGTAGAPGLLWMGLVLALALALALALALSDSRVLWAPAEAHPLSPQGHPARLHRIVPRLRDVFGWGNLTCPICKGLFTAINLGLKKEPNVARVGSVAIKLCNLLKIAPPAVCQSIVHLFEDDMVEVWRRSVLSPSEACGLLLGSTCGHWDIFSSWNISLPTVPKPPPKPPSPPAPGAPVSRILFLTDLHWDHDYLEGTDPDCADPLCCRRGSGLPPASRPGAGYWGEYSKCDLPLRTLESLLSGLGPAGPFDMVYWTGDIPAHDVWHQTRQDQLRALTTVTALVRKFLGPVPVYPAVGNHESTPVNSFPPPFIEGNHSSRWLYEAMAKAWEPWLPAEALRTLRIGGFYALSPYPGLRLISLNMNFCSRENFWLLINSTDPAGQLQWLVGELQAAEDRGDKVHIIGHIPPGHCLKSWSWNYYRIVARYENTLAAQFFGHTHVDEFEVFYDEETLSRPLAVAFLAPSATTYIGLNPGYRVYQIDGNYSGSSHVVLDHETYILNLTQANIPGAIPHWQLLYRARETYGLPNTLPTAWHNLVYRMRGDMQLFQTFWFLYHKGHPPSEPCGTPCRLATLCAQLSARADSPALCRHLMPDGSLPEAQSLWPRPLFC

Acid ceramidase [4] = molecular target: T3, Acid ceramidase (Homo sapiens, UniProt Q13510); assay: Inhibition of aCDase using RBM14C12 as substrate after 1 hr by HPLC-FD analysis
T3 sequence (Q13510 whole entry): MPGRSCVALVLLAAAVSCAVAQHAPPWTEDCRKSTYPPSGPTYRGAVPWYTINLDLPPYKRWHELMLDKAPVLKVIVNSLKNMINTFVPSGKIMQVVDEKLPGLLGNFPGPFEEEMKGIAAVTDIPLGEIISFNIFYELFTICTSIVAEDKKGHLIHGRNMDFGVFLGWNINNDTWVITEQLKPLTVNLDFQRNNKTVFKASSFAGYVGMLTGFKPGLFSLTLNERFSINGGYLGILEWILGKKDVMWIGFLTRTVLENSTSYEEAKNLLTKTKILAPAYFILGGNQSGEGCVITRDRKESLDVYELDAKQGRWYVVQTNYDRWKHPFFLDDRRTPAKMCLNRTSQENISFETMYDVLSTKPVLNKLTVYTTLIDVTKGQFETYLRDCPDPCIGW

A549 [5] = assay: Inhibition of SM synthase in human A549 cells using CerC6NBD as substrate preincubated for 24 hrs prior substrate addition measured after 3 hrs by HPLC-FD analysis; assay type: cell-based
[6] = molecular target: Neutral ceramidase (Homo sapiens) (UniProt Q9NR71); assay: Inhibition of nCDase in Moh.pAS cells using CerC12NBD as substrate after 1 hr by HPLC-FD analysis; assay type: cell-based
Chain of Neutral ceramidase (Homo sapiens) (Q9NR71 whole entry): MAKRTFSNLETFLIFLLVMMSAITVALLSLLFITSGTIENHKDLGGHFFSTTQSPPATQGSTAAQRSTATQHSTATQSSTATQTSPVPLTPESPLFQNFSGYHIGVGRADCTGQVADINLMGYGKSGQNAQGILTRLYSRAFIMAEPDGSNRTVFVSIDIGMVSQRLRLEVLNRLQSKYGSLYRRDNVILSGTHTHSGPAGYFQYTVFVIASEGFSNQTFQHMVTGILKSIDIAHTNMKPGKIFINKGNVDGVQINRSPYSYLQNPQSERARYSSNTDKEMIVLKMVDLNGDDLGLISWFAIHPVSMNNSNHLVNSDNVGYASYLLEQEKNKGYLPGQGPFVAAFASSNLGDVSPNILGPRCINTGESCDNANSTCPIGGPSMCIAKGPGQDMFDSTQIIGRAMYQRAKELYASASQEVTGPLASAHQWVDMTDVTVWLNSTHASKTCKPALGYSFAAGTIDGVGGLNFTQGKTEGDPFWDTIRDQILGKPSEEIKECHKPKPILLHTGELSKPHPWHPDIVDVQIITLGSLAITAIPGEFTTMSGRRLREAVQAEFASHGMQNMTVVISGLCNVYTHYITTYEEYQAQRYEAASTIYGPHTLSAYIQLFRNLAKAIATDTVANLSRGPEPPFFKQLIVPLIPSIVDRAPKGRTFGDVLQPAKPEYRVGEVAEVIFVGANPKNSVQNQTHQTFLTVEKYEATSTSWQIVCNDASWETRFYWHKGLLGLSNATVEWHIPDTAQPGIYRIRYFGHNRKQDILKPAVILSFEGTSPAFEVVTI
In short: (§1)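 Moh. pAS cells transfected to overexpress neutral ceramidase. Lysates (sonicated in 1 mM Tris–HCl, 0.1 mM EDTA, pH 7.5) incubated 1 h, 37 °C, with 5 µM CerC12NBD in 25 mM Tris–HCl pH 7.5, 1% sodium cholate, ±50 µM compound. Intact cells treated 4 h with 50 µM compound before lysis and assay. Read-out HPLC-fluorescence.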

A549 [7] = assay: Effect on sphingolipidome in human A549 cells assessed as increase in total ceramides at 10 uM after 24 hrs by UPLC-TOF analysis; assay type: functional, cell-based
In short: (§2)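 Cells incubated with compound at 10 µM, 24 h (A549) or 14 h (HCT116); lipids then extracted and profiled. Long-chain bases and phosphates were read by LC-MS/MS (positive electrospray, selected reaction monitoring, C17-dihydrosphingosine and C17-dihydrosphingosine-1-phosphate transitions monitored). Amounts expressed as pmol per 10⁶ cells. Mean ± SD of triplicates; unpaired two-tailed t-test versus control.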

Acid ceramidase [8] = molecular target: T3, Acid ceramidase; assay: Inhibition of aCDase in Moh.pAS AcCer10X cells using RBM14C12 as substrate after 1 hr by HPLC-FD analysis; assay type: cell-based
A549 [9] = assay: Effect on sphingolipidome in human A549 cells assessed as increase in dihydroceramide per 10^6 cells at 10 uM after 24 hrs by UPLC-TOF analysis relative to control (reference value: 6.5 +/- 0.42 pmol/10^6 cells); assay type: functional; in short: as §2
[10] = molecular target: Neutral ceramidase (Homo sapiens) (UniProt Q9NR71); assay: Inhibition of nCDase using CerC12NBD as substrate after 1 hr by HPLC-FD analysis; in short: as §1

Row | SMILES | inhibition [1] | CC50 (HCT-116) [µM] | CC50 (A549 [2]) [µM] | inhibition [3] | IC50 (Acid ceramidase [4]) [µM] | inhibition (A549 [5]) | inhibition [6] | Activity (A549 [7]) | IC50 (Acid ceramidase [8]) [µM] | Activity (A549 [9]) | inhibition [10]
1 | CCCCCCCCCCCCCS/C=C/[C@H](CO)NC(=O)CCCCCCC | inactive | 28 | 19 | inactive | 77 | inactive | inactive | inactive | 77 | 22.9 pmol | inactive
2 | CCCCCCCCCCCCCS/C=C/[C@H](CO)NC(=O)c1ccc(C(C)(C)C)cc1 | inactive | 81 | 76 | inactive | 315 | inactive | inactive | inactive | 315 | inactive | inactive
3 | CCCCCCCCCCCCCS/C=C/[C@H](CO)NC(=O)C(C)(C)C | inactive | 30 | 24 | inactive | 51 | inactive | inactive | inactive | 51 | 12.4 pmol | inactive
